Laboratory results reported in the M2OR odorant receptor database.
Where a chain is given by its changes, count along the chain named.

Legend:
Conditions in all cases: stereoisomer not certain
OR1F12P (Homo sapiens) = molecular target: T1, OR1F12P (Homo sapiens) (UniProt Q8NHA8)
T1 sequence (whole entry): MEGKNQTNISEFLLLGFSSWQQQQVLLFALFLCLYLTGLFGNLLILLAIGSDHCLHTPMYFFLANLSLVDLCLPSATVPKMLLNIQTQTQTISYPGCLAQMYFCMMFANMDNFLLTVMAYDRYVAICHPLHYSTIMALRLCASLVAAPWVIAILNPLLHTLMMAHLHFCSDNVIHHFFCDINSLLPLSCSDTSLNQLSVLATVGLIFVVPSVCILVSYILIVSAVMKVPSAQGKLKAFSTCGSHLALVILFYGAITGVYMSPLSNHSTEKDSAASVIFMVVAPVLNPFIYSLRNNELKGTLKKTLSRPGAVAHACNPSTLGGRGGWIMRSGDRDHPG
Outline: (§1)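 Each entry records the cell line, G-protein, co-transfected protein and tags used. Methods varied with the source, often transient luciferase assays in mammalian cell lines. A receptor–molecule pair is called responsive (active) if the original authors judged its signal statistically different from baseline and non-responsive (inactive) otherwise.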

OR1F1 = tested on: T2, OR1F1
T2 sequence (whole entry): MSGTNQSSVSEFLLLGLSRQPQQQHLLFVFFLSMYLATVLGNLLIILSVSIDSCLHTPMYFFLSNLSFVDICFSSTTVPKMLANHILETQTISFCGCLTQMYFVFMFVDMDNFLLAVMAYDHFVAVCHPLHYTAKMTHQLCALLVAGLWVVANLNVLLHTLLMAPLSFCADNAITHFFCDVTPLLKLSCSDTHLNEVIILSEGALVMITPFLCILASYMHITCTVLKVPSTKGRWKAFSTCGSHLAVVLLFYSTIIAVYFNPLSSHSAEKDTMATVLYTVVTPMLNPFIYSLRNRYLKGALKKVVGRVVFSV
Outline: as §1

OR1G1 (Homo sapiens) = molecular target: T3, OR1G1 (Homo sapiens) (UniProt P47890)
T3 sequence (whole entry): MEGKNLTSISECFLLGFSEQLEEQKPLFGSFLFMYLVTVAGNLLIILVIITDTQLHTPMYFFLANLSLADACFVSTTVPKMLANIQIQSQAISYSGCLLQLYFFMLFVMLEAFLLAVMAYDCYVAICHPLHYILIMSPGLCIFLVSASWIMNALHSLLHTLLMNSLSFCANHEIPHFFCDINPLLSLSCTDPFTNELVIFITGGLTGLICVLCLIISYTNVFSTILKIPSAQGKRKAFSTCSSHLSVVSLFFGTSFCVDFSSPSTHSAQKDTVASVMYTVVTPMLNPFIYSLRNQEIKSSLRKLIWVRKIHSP
Outline: as §1

OR1I1 (Homo sapiens) = molecular target: T4, OR1I1 (Homo sapiens) (UniProt O60431)
T4 sequence (whole entry): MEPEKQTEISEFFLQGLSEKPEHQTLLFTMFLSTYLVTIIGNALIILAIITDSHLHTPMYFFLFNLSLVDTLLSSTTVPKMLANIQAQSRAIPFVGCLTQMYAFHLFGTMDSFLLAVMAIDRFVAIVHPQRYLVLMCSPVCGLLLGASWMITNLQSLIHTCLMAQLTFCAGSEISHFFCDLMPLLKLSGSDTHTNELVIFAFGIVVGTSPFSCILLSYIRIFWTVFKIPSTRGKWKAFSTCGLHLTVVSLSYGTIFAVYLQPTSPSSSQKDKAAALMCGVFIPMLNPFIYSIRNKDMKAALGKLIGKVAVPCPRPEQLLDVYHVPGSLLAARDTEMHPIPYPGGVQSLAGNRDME
Outline: as §1

OR1J1 (Homo sapiens) = molecular target: T5, OR1J1 (Homo sapiens) (UniProt Q8NGS3)
T5 sequence (whole entry): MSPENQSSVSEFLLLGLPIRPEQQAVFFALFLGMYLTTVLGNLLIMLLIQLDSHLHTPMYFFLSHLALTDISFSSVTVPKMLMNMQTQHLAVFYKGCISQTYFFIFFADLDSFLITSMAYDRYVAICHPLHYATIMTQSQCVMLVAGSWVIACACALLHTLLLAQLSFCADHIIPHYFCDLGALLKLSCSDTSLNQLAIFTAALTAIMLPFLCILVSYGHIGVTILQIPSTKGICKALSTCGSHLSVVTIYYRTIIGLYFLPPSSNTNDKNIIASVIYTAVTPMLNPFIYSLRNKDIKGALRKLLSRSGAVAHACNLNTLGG
Outline: as §1

OR1J2 (Homo sapiens) = molecular target: T6, OR1J2 (Homo sapiens) (UniProt Q8NGS2)
T6 sequence (whole entry): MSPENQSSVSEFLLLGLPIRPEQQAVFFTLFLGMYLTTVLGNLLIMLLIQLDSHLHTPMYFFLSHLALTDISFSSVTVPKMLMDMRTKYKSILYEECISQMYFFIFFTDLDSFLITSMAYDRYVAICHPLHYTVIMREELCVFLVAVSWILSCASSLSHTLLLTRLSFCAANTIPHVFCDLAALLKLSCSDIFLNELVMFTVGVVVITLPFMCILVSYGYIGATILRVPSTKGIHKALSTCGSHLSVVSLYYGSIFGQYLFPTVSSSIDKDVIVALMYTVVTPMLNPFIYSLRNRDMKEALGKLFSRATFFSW
Outline: as §1

OR1J4 (Homo sapiens) = molecular target: T7, OR1J4 (Homo sapiens) (UniProt Q8NGS1)
T7 sequence (whole entry): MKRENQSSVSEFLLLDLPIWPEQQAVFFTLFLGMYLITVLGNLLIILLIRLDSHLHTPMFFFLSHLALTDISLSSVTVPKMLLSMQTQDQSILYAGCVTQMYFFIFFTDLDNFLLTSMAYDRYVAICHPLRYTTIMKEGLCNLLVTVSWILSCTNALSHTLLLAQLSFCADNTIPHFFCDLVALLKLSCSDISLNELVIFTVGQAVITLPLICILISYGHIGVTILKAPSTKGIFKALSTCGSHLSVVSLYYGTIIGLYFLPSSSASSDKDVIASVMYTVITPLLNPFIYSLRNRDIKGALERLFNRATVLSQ
Outline: as §1

OR1K1 (Homo sapiens) = molecular target: T8, OR1K1 (Homo sapiens) (UniProt Q8NGR3)
T8 sequence (whole entry): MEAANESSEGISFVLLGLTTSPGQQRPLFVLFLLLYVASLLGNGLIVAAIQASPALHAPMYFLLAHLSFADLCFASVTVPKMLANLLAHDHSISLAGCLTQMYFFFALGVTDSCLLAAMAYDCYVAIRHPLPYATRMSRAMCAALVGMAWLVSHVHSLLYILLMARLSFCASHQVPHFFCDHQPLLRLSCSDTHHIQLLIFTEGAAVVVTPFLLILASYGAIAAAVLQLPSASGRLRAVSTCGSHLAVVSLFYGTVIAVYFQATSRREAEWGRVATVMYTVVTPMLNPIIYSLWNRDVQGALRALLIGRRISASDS
Outline: as §1

OR1L1 = tested on: T9, OR1L1
T9 sequence (whole entry): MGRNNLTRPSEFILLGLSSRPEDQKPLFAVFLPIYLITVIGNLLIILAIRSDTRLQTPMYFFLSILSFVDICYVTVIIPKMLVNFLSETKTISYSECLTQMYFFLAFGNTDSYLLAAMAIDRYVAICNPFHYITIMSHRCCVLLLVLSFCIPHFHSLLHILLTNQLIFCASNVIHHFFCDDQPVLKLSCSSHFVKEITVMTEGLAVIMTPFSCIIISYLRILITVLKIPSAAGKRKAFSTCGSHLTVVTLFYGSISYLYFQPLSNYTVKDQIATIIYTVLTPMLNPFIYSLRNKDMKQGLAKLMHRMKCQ
Outline: as §1

OR1L3 (Homo sapiens) = molecular target: T10, OR1L3 (Homo sapiens) (UniProt Q8NH93)
T10 sequence (whole entry): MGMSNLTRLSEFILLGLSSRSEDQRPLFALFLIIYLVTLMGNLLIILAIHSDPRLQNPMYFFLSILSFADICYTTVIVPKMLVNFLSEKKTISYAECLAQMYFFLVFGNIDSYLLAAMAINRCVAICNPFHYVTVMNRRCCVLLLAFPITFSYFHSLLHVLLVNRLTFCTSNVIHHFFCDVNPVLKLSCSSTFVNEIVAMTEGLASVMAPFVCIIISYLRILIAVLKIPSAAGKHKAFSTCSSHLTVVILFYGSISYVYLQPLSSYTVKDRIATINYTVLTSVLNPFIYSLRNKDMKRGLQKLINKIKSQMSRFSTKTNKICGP
Outline: as §1

OR1L4 (Homo sapiens) = molecular target: T11, OR1L4 (Homo sapiens) (UniProt Q8NGR5)
T11 sequence (whole entry): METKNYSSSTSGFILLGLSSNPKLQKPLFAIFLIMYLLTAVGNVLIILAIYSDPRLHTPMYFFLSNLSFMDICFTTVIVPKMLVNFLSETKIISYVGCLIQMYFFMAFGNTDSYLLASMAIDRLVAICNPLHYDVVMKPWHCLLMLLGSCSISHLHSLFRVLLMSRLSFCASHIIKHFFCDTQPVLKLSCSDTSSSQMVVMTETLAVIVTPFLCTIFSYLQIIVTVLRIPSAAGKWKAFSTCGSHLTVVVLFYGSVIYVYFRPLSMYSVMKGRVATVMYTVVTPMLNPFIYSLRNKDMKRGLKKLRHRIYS
Outline: as §1

OR1L4 = tested on: T12, OR1L4
T12 sequence (whole entry): T11 sequence (whole entry) with G234R
Outline: as §1

OR1L6 = tested on: T13, OR1L6
T13 sequence (whole entry): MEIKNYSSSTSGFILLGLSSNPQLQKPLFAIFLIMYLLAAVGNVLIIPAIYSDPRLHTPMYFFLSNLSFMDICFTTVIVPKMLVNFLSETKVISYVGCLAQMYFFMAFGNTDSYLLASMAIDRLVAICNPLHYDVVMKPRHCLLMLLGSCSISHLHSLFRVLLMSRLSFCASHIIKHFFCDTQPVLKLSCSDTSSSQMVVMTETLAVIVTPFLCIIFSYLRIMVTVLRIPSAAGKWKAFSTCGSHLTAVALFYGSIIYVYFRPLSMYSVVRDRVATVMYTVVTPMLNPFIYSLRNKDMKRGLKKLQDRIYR
Outline: as §1

OR1L8 (Homo sapiens) = molecular target: T14, OR1L8 (Homo sapiens) (UniProt Q8NGR8)
T14 sequence (whole entry): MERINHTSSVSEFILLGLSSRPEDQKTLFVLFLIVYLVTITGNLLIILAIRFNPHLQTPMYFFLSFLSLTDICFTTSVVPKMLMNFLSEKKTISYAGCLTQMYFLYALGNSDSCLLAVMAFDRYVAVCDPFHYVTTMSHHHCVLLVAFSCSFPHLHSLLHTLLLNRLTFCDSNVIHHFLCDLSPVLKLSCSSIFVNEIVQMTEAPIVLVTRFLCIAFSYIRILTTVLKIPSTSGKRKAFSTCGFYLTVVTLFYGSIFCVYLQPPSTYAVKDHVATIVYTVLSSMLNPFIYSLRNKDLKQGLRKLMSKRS
Outline: as §1

OR1L8 T27P R211P = tested on: T15, OR1L8 T27P R211P
T15 sequence (whole entry): T14 sequence (whole entry) with T27P, R211P
Outline: as §1

OR1M1 (Homo sapiens) = molecular target: T16, OR1M1 (Homo sapiens) (UniProt Q8NGA1)
T16 sequence (whole entry): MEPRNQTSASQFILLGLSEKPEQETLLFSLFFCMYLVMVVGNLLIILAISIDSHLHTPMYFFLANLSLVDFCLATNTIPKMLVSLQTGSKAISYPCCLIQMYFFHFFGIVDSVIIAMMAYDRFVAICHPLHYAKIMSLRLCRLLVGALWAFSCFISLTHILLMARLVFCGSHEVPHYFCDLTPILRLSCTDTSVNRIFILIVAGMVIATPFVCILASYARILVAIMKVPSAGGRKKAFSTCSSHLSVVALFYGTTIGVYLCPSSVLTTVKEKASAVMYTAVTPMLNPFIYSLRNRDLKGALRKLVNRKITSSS
Outline: as §1

OR1N1 (Homo sapiens) = molecular target: T17, OR1N1 (Homo sapiens) (UniProt Q8NGS0)
T17 sequence (whole entry): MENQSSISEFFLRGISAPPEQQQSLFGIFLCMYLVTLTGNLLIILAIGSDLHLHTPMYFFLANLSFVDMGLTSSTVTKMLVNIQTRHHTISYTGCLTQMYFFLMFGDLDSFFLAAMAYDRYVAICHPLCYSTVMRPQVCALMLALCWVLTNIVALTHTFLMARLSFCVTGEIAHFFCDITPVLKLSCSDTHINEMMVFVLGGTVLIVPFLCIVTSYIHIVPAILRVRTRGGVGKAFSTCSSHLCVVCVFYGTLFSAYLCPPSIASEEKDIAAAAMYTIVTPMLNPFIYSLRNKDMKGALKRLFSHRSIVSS
Outline: as §1

OR1N2 W37R = tested on: T18, OR1N2 W37R
T18 sequence (whole entry): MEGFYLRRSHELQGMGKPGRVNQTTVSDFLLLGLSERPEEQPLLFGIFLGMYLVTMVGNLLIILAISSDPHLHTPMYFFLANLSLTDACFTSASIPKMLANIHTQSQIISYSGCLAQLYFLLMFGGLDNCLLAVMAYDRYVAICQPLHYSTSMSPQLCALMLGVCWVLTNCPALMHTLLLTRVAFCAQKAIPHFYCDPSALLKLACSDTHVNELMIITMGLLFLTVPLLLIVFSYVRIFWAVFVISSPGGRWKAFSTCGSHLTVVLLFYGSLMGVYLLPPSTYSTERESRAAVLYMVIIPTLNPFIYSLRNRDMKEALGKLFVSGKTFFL
Outline: as §1

Measured: odorant receptor agonist call

CC1=C(O)C(=O)OC1C (stereo not drawn)
inactive: all assays above
